HUVEC prolif 384 – inhibitors of human endothelial cell proliferation; AID 648; HUVEC proliferation, CellTiter-Glo luminescence, 72 h; active compounds read low; actives 1.1% (n = 86,000); viability, % at 10 µM (by protocol);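 active = viability at or below 30%; inactive = viability above 30%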;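 also: 100% = median luminescence of DMSO-only cell control wells on each plate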
HCT116 bCat-KO – beta-catenin-lacking colon tumor cell growth suppression; HCT116 beta-catenin knockout viability, CellTiter-Glo, 60 h; active compounds read low; viability, % at 10 µM; actives 1.5% (n = 140,000);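 active = viability at or under a set limit, the compound median less 4 SD, cut at about 6% in these data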;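 also: 0% = Hyamine 1622 control at 20 µM and 100% = untreated cell control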
Fibroblast inh – blocks proliferation of human lung fibroblasts. LL 47 human lung fibroblast viability, ATP luminescence; active compounds read low. viability, % at 10 µM. actives 1.1% (n = 85,000);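 active = viability at or below 50% in the single dose screen; inactive = viability above 50%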;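 also: compound exposure lasted 72 h before the ATP readout; 100% = median luminescence of untreated cell-only wells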
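test system = LL 47 human lung fibroblasts | amount = 1,150 fibroblasts seeded per well | medium = 15% FBS in IMEM | times = overnight cell rest, 72 h compound treatment at 37 °C | measured by = CellTiter-Glo luminescence measuring cellular ATP | read-out = viability percentage against median untreated-cell control | benchmarks = cell-only wells, no compound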
HCT116 PTEN-null – growth suppressors of cells with PTEN tumor suppressor deletion; HCT116 PTEN-null viability, CellTiter-Glo, 60 h; active compounds read low; viability, % at 10 µM; actives 1.2% (n = 140,000);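 active = viability at or below a set limit, 4 SD under the median of all tested compounds, cut at about 3.7% in these data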;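 also: PTEN knockout HCT116 line with beta catenin targeted HCT116 as companion control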
H69AR growth 86K – blocks growth of human H69AR lung tumor cells; H69AR lung tumor viability, ATP luminescence, 72 h; active compounds read low; viability, % at 10 µM; actives 6% (n = 85,000);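 active = viability at or below 40%; inactive = viability above 40%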;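 also: multidrug resistant small cell line overexpressing MRP-1 efflux transporter; 100% = mean luminescence of untreated control wells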
Active calls of the source: *; x = no result given. This excerpt belongs to a sample that is enriched for hits.

SMILES	HUVEC prolif 384	HCT116 bCat-KO	Fibroblast inh	HCT116 PTEN-null	H69AR growth 86K
CCOc1cc(S(=O)(=O)N2CC=C(c3ccc(F)cc3)CC2)c(OCC)cc1-n1cnnn1	63.3	37.9	48.5*	34.2	12.1*
C=CCn1c(SCc2c(Cl)cccc2Cl)nnc1-c1cccnc1	109.8	89.6	97.0	94.3	92.6
N#CC1=C(SCC(=O)c2ccc(Cl)cc2)NC2=C(C(=O)CCC2)C1c1ccco1 (centres undefined)	51.7	18.1	54.4	16.1	13.2*
O=C(Sc1nnnn1C1CCCCC1)c1cccs1	106.5	102.8	x	110.3	35.0*
N=c1c(S(=O)(=O)c2ccccc2)cc2c(=O)n3ccccc3nc2n1Cc1ccco1	87.4	6.6	75.7	4.2	10.9*
O=C1C2C(c3ccccc3)C=CC(c3ccccc3)C2C(=O)N1c1ccccn1 (centres undefined)	x	88.5	x	86.4	x
COc1ccc(CN2C(=O)/C(=C/c3ccncc3)SC2=S)cc1	x	2.5*	x	2.0*	x
CCOC(=O)CSc1nc(N)c2c3c(sc2n1)CCCC3	97.8	86.1	96.7	83.4	88.9
COc1ccc(Cn2nc(C)n(N(C)c3ncc(C(F)(F)F)cc3Cl)c2=O)cc1	94.7	97.8	89.9	100.5	71.9
c1ccc(-c2nc(N3CCCCC3)nc3ccccc23)cc1	104.6	74.8	90.2	77.0	82.7
c1ccc(Nc2ccccn2)cc1	85.3	99.5	100.7	98.3	91.3
c1cncc(-c2nc(NCC3COc4ccccc4O3)c3ccccc3n2)c1 (centres undefined)	57.1	38.7	87.0	26.2	15.8*
Cc1c(C(=O)NCc2ccc3c(c2)cc(C)n3C)cccc1[N+](=O)[O-]	x	86.2	x	85.7	x
COc1ccc(C(C[N+](=O)[O-])C2(c3ccc(OC)c(OC)c3)C(=O)c3ccccc3C2=O)cc1 (centres undefined)	x	2.5*	x	2.1*	x
CCCCCc1nnc(NC(=O)Cn2cnc3ccccc3c2=O)s1	x	88.4	x	99.6	x
Cc1cc(Cl)cc(Cl)c1CNc1c([N+](=O)[O-])c(=O)oc2ccccc12	x	90.3	x	86.9	x
Cc1nn(-c2ccc(Cl)cc2)c2sc(C(=O)N3CCN(c4ccccn4)CC3)cc12	35.6	92.0	95.8	94.6	21.0*
Cc1ccc2oc(-c3ccccc3)nc2c1	95.9	96.6	92.8	99.0	97.0
O=C1C[C@@H](c2ccc(O[C@@H]3O[C@H](CO)[C@@H](O)[C@H](O)[C@H]3O)cc2)Oc2cc(O)ccc21	x	88.4	x	99.9	x
C1CCN(c2nc(N3CCCCC3)nc(N3CCNCC3)n2)CC1	86.5	36.7	85.2	46.1	0.4*
Cc1cc(NC(=O)c2c(Br)c(C)nn2C)no1	x	102.3	x	97.8	x
CC(C)c1nnc(N2C(=O)c3oc4ccccc4c(=O)c3C2c2ccco2)s1 (centres undefined)	x	98.5	x	96.5	x
CC1CN(C(=O)c2ccccc2)C(=Nc2cccc(S(=O)(=O)N(C)C)c2)S1 (centres undefined)	x	84.9	x	96.1	x
CCOC(=O)C1C(=O)C=C(c2ccc([N+](=O)[O-])cc2)CC1c1ccccc1 (centres undefined)	x	77.4	x	73.7	x
C=CCc1cccc([C@@H]2[C@@H](C)CC[C@H]3C(=O)N4[C@@H](c5cc(OC)c(OC)c(OC)c5)c5[nH]c6ccccc6c5C[C@H]4C(=O)N23)c1	x	57.2	x	69.2	x
SMILES	HUVEC prolif 384	HCT116 bCat-KO	Fibroblast inh	HCT116 PTEN-null	H69AR growth 86K
Cn1c(=O)c2c3c(sc2n2c(SCC(N)=O)nnc12)CC(C(C)(C)C)CC3 (centres undefined)	73.0	1.4*	89.0	4.7	65.8
CN(CCO)c1cc(N2CCN(C(=O)c3ccco3)CC2)c2nonc2c1[N+](=O)[O-]	x	91.5	x	96.3	x
CCN(CCNC(=O)C1CCN(Cc2nc(-c3cccc(Cl)c3)oc2C)CC1)c1ccccc1	5.4*	1.3*	43.0*	1.5*	3.0*
Cc1c(Cl)cnc(NC(=O)COC(=O)c2cccc(S(=O)(=O)N3c4ccccc4CC3C)c2)c1Cl (centres undefined)	x	86.4	x	88.2	x
FC(F)(F)c1ccc(N2CCOCC2)c(Nc2nc3ccccc3n3cnnc23)c1	x	0.8*	x	0.4*	x
COc1cc(-c2nc3ccccc3s2)ccc1O	50.2	89.8	90.3	86.6	39.6*
Cc1ccc(C)c(NS(=O)(=O)c2cc(C(=O)Nc3ccccc3-c3ccccc3)ccc2Cl)c1	x	73.4	x	66.1	x
CCOC(=O)N1CCN(c2c(NCc3cccs3)c(=O)c2=O)CC1	70.4	42.6	85.2	38.4	31.0*
CCN1CCN(c2cc(C)c3cc(NC(=O)c4ccc(Br)o4)ccc3n2)CC1	4.5*	8.0	42.7*	9.4	41.5
O=C(NC1CCCC1)c1ccc(S(=O)(=O)N2CCOCC2)cc1	96.5	104.0	98.1	101.3	84.3
O=C(Nc1cccc(-c2cn3ccccc3n2)c1)c1cccs1	x	97.3	x	85.8	x
CSCCC(NS(=O)(=O)c1ccc(Cl)cc1)C(=O)OCC(=O)c1ccc(F)cc1 (centres undefined)	x	89.0	x	91.4	x
Cc1cc(NC(c2cccnc2)c2ccc3cccnc3c2O)no1 (centres undefined)	57.2	4.3*	3.9*	5.2	30.6*
Cc1c(C#N)c2ccccc2n1CC(=O)N1CCCC1	101.6	92.6	94.5	105.2	93.8
CCOn1c(=O)c(C)[n+]([O-])c2ccccc21	99.8	99.1	101.1	97.7	87.8
Cc1ccc(S(=O)(=O)N2CCC(C(=O)NC3CCCCCC3)CC2)cc1	99.2	112.0	x	104.9	29.7*
Cc1ccc(C(OCCN(C)C)c2cccc(C(F)(F)F)c2)cc1 (centres undefined)	x	66.3	x	60.7	x
N#Cc1c(NC(=O)CSc2ncn[nH]2)sc2c1CCCCC2	78.8	84.0	79.5	85.0	28.2*
Cc1ccc2nc3c(c(N)c2c1)CCN3c1ccccc1	87.7	86.4	89.0	78.9	72.7
CCOc1ccc(CCNC(=O)C2CCN(c3nnc(-n4cccc4)s3)CC2)cc1OCC	98.5	108.8	105.3	91.4	39.7*
CCCCN(C)S(=O)(=O)c1ccc(C(=O)Nc2nnc(-c3cccs3)o2)cc1	5.1*	15.1	66.0	13.3	34.9*
CN(C)C1C(=O)c2ccccc2C1=O	x	93.2	x	103.7	x
COc1ccc(/C(O)=C2\C(=O)C(=O)N(c3cc(C)on3)C2c2cccc(OC)c2OC)cc1C (centres undefined)	88.4	98.7	95.9	101.0	74.0
Nc1ccnc(Oc2ccc(F)cc2)c1	x	99.2	x	96.7	x
CCN(CC)c1nc(N)c2c(N)nc3c(c2c1C#N)CC(c1ccccc1)O3 (centres undefined)	71.8	78.2	86.3	61.9	58.7
SMILES	HUVEC prolif 384	HCT116 bCat-KO	Fibroblast inh	HCT116 PTEN-null	H69AR growth 86K
CCOC(=O)c1c(C)oc2c1c(C(c1cccnc1)N1CCCCC1)c(O)c1ccccc12 (centres undefined)	47.6	25.0	54.3	22.8	7.3*
N#Cc1sc2nc(N3CCCCC3)c3c(c2c1N)CCCC3	7.4*	7.6	90.7	13.0	23.0*
CCOC(=O)C1=c2s/c(=C\c3cccnc3)c(=O)n2C(N)=C(C(=O)OC)C1c1cccnc1 (centres undefined)	99.0	94.0	96.2	100.4	81.5
COc1ccc2[nH]c(=O)c(CN(C3CCCCC3)C(c3nnnn3Cc3ccco3)C(C)C)cc2c1 (centres undefined)	56.3	49.6	39.5*	46.6	96.3
CCCCN1C(=O)C(O)(CC(=O)c2ccco2)c2cc(Br)ccc21 (centres undefined)	65.1	13.9	67.7	15.3	21.2*
O=C1C(N2CCOCC2)=C(n2nnc3ccccc32)C(=O)c2ccccc21	2.2*	2.0*	2.4*	2.1*	1.4*
CCOc1ccc(S(=O)(=O)n2cnc3cc(C)c(C)cc32)cc1	85.3	81.8	100.5	97.9	91.3
CC(=O)c1cccc(NC(=O)Cc2coc3cc4c(cc23)CCC4)c1	x	86.5	x	80.7	x
COc1ccc(OC)c(/C=C/C(=O)c2ccc(Cl)cc2)c1	x	2.9*	x	3.1*	x
O=C(c1ccc(Cl)cc1)C(Cn1cncn1)C(Sc1ccccc1)c1ccccc1 (centres undefined)	x	5.6*	x	4.7	x
